# Experimental data from ChEMBL document CHEMBL1799990, “Triazole and dihydroimidazole alkaloids from the marine sediment-derived fungus Penicillium paneum SD-44” (J Nat Prod, 2011).
# Calls of active or inactive are those of the source. The calls are words filed in the database; no cut-off is given here.
# Columns and labels:
# A549 = experiment: Cytotoxicity against human A549 cells; assay type: functional, cell-based
# Bel-7402 = experiment: Cytotoxicity against human Bel7402 cells; assay type: functional, cell-based
# Staphylococcus aureus = experiment: Antibacterial activity against Staphylococcus aureus by disk diffusion method; assay type: functional, organism-based
# Outline: (§1)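 Disk diffusion assay against the two bacteria, run alongside chloramphenicol as the positive control.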
# Escherichia coli = experiment: Antibacterial activity against Escherichia coli by disk diffusion method; assay type: functional, organism-based; outline: as §1
# Alternaria brassicae = experiment: Antifungal activity against Alternaria brassicae by disk diffusion method; assay type: functional
# Outline: (§2)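 Disk diffusion assay against the five plant-pathogenic fungi, run alongside amphotericin B as the positive control.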
# [1] = system: Fusarium oxysporum f. sp. vasinfectum; experiment: Antifungal activity against Fusarium oxysporum f. sp. vasinfectum by disk diffusion method; assay type: functional, organism-based; outline: as §2
# [2] = Antifungal activity against Coniella diplodiella by disk diffusion method; assay type: functional; outline: as §2
# [3] = system: Botryosphaeria berengeriana; experiment: Antifungal activity against Physalospora pyricola by disk diffusion method; assay type: functional, organism-based; outline: as §2
# Aspergillus niger = experiment: Antifungal activity against Aspergillus niger by disk diffusion method; assay type: functional, organism-based; outline: as §2
# SMMC-7721 = experiment: Cytotoxicity against human SMMC7721 cells; assay type: functional, cell-based
SMILES,IC50 (A549),IC50 (Bel-7402),Activity (Staphylococcus aureus),Activity (Escherichia coli),Activity (Alternaria brassicae),Activity [1],Activity [2],Activity [3],Activity (Aspergillus niger),IC50 (SMMC-7721)
O=c1[nH]c(Cc2ccc(O)cc2)nc2ccccc12,17.5 µM,19.8 µM,inactive,inactive,inactive,inactive,inactive,inactive,inactive,
O=C1N[C@H]2[C@H](c3ccc(O)cc3)N=CN2c2ccccc21,,,inactive,inactive,inactive,inactive,inactive,inactive,inactive,
O=C(O)c1ccccc1-n1ncnc1Cc1ccc(O)cc1 [PENIPANOID A],,,inactive,inactive,inactive,inactive,inactive,inactive,inactive,54.2 µM
O=C(c1ccc(O)cc1)c1nc2ccccc2c(=O)[nH]1,,,inactive,inactive,inactive,inactive,inactive,inactive,inactive,
O=c1[nH]cc(F)c(=O)[nH]1 [FLUOROURACIL],13.7 µM,21.8 µM,,,,,,,,13 µM
